Compound activity from PubChem.
Hits are enriched below; roughly 1.8% of the tested compounds scored in any of these assays.
ABHD4 inh = ABHD4 inhibitors, primary screen, biochemical, fluorescence polarization, mouse; (Lyso)-N-acylphosphatidylethanolamine lipase (Mus musculus), Q8VD66; purified mABHD4, FP-Rh probe fluorescence polarization; AID 720543, 2013; hit rate 0.54% among 370,000; inhibition, % at 8.92 µM;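 active = inhibition exceeding the mean over every tested compound plus 3 SD, cut at about 30% in these data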;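 note: 0% = plate median of compound wells and 100% = S159A mutant with DMSO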
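Assay system: mABHD4 protein; medium: HEPES pH 7.0, NaCl, Pluronic buffer; dosing: 8.92 µM, single dose; schedule: 45 min + 60 min at 25 °C; signal: FP readout, ex 525 nm / em 598 nm; read-out: normalized percent inhibition of probe labeling; repeats: single replicate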
SIAE inh = human SIAE inhibitors, primary screen, biochemical, fluorescence polarization, FP-Rh probe, 1536-well HTS; Sialate O-acetylesterase (Homo sapiens), Q9HAT2; SIAE FP-Rh probe binding; inhibition, % at 9.66 µM; hit rate 0.69% among 370,000;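 active = inhibition above a cutoff: mean of compounds within the control limits plus 3 SD of those, cut at about 17% in these data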;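 note: 0% = plate median of compound wells and 100% = probe without SIAE protein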
Tn6 DDE FP = inhibitors of Tn6 peptide binding to fibrin DD(E), primary screen, biochemical, fluorescence polarization, human fibrin, Tn6 probe | Fibrin DD(E) TRITC-Tn6 fluorescence polarization displacement | inhibition, % at 8.3 µM | hit rate 0.21% among 370,000;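 active = inhibition above a per-campaign cutoff: mean of compounds within control limits plus 3 SD, cut at about 15% in these data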;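 note: 0% = median of all compound wells on the plate and 100% = blocking peptide control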
DDE Tn7 FP inh = inhibitors of Tn7 peptide binding to fibrin DD(E), primary screen, biochemical, fluorescence polarization, human fibrin, Tn7 probe; FP displacement of FITC-Tn7 peptide from fibrin DD(E); 0% = median of compound wells per plate; inhibition, % at 8.3 µM; hit rate 0.13% among 370,000;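 active = inhibition above the mean of compounds falling within the control limits plus 3 SD of them, cut at about 14% in these data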;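 note: 0% = plate median of compound wells and 100% = 10 µM Aha-Tn7 peptide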
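Assay system: Fibrin-DD(E) protein isolated from polymerized human fibrin clots; read-out basis: percent inhibition; medium: Tris/NaCl/CaCl2 buffer, pH 7.8; signal: FP measurement; incubation: 10 min plus 3 h, room temperature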
TCR-CD3 inh = inhibitors of human TCR-CD3 interaction, primary screen, biochemical, fluorescence, TAMRA-labeled TCR probe; hit rate 0.37% among 360,000; AID 651800, 2012; inhibition, % at 9.4 µM; T-cell receptor (TCR);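 note: recombinant mutant TCR 2C K166C tagged with TAMRA read by polarization; 0% = receptor in buffer alone and 100% = receptor with positive control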
HTRA1 inhibitor = HTRA1 serine protease inhibitors, primary screen, biochemical, fluorescence polarization, HTS; hit rate 0.5% among 340,000; Q92743; recombinant HTRA1, FP-rhodamine activity-based probe; inhibition, % at 5.96 µM; in the data active = inhibition above about 36%;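 note: 0% = enzyme with DMSO and 100% = wells lacking enzyme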
Target sequence (Q92743 whole entry, looked up): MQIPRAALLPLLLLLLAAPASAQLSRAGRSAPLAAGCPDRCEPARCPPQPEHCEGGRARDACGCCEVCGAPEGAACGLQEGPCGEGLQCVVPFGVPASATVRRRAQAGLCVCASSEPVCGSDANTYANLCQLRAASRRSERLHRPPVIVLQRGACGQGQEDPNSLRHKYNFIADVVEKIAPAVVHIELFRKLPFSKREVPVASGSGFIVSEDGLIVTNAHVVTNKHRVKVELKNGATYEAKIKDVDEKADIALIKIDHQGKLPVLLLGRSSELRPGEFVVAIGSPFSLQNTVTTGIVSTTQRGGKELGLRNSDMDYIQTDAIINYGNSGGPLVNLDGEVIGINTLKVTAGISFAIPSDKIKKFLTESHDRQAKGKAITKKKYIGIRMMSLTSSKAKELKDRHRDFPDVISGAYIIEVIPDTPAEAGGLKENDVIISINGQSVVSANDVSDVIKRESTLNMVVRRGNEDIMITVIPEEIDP
HTRA1 conf = HTRA1 protease inhibitors, retest, confirmation, biochemical, fluorescence polarization. AID 540248, 2011. inhibition, % at 5.96 µM. hit rate 66% among 1,600. recombinant HTRA1, FP-rhodamine activity-based probe. shares compounds with HTRA1 inhibitor;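 active = mean inhibition over three repeats above a set limit taken from the earlier primary screen, cut at about 37% in these data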;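 note: 0% = HTRA1 with DMSO and 100% = wells lacking HTRA1; inhibitors block probe binding so polarization drops and inhibition rises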
BSA TAMRA ctr = compounds interfering with TAMRA-BSA probe, counter-screen for TCR-CD3 interaction inhibitor project, biochemical, fluorescence, TAMRA-labeled BSA; AID 652035, 2013; TAMRA-labeled BSA probe fluorescence counterscreen; inhibition, % at 9.4 µM; hit rate 10% among 1,200; shares compounds with TCR-CD3 inh; in the data active = inhibition above about 23%;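 note: 0% = buffer low control and 100% = reference high control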
TCR-CD3 inh conf = TCR-CD3 interaction inhibitors, retest, confirmation, biochemical, fluorescence, TAMRA-labeled TCR probe; TAMRA-labeled TCR probe fluorescence binding assay; shares compounds with TCR-CD3 inh; AID 652036, 2013; hit rate 48% among 1,200; inhibition, % at 9.4 µM
DDE Tn6 FP ctr = DD(E)-Tn6 binding inhibition, counter-screen; shares compounds with Tn6 DDE FP; Fibrin DD(E), TRITC-Tn6 fluorescence polarization displacement; 0% = median of compound wells, not DMSO; inhibition, % at 8.3 µM; hit rate 2% among 680; AID 720621;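 active = inhibition above the mean of test compounds lying between the control limits plus 3 SD of those, cut at about 14% in these data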;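 note: 0% = median of compound wells and 100% = wells with Aha-Tn7 blocking peptide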
DDE Tn6 confirm = inhibitors of Tn6 peptide binding to fibrin DD(E), confirmation, biochemical, fluorescence polarization, human fibrin, Tn6 probe; shares compounds with Tn6 DDE FP; FP displacement of TRITC-Tn6 peptide from DD(E); 0% = per-plate median of test wells; inhibition, % at 8.3 µM; hit rate 10% among 680; AID 720631, 2013;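 active = inhibition above the mean of compounds lying within the control limits plus 3 SD, cut at about 16% in these data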;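 note: 100% = high control wells holding a competing inhibitor peptide at 10 µM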
ABHD4 confirm = ABHD4 inhibitors, retest, confirmation, biochemical, fluorescence polarization, mouse; hit rate 55% among 1,800; purified mABHD4, FP-Rh probe fluorescence polarization; inhibition, % at 8.92 µM; shares compounds with ABHD4 inh;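 active = mean inhibition across replicates above the hit cutoff set in the primary screen, cut at about 30% in these data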;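 note: 0% = wild-type ABHD4 with DMSO and 100% = catalytically dead S159A mutant with DMSO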
Numbers without * were called inactive; · = no result shown. Cut-off read from the data, not from the text of the source, unless noted: active = inhibition above about 19%; inactive = the rest.

SMILES | ABHD4 inh | SIAE inh | Tn6 DDE FP | DDE Tn7 FP inh | TCR-CD3 inh | HTRA1 inhibitor | HTRA1 conf | ABHD4 confirm | others
Fc1cccc(Cl)c1C1Nc2cccc3cccc(c23)N1 | 57.2* | 14.8 | -1.1 | -9.8 | 14.4 | 49.7* | 18.6 | 47.6*
O=[N+]([O-])c1cc(/C=N\Nc2nc(-c3ccccc3)cs2)ccc1O | 41.5* | 7.5 | -4.0 | -4.0 | 8.1 | 47.4* | 49.5* | 60.8*
O=C(CSc1nnnn1-c1ccc(F)cc1)c1ccc(O)c(O)c1 | 29.9* | 4.5 | 2.1 | -3.1 | 5.8 | 41.4* | 53.1* | 14.6
COc1ccc(C(=O)CSc2nnc(-c3ccco3)n2C)cc1 | -4.5 | 8.9 | 0.0 | 1.2 | -3.4 | -0.4 | · | ·
O=c1oc(-c2ccc(O)c(O)c2)cc2cc(O)cc(O)c12 | 51.4* | 11.5 | -11.6 | 2.0 | 18.2 | 55.5* | 124.4* | 36.2*
CCc1ccc(-c2nc(SCC(=O)N(CC)C3CCS(=O)(=O)C3)n[nH]2)cc1 (stereo not drawn) | -2.7 | 10.7 | -1.5 | 0.8 | -8.0 | 4.2 | · | ·
Cc1c2ccccc2nc2c(F)c(NC(C)C)c(F)c(F)c12 | 47.0* | 14.6 | -6.1 | 2.6 | -2.6 | 57.3* | 26.0 | 26.6
Cc1nc2ccccc2c(=O)n1/N=C/c1ccc(O)c(O)c1O | 44.3* | 12.5 | -0.6 | 2.5 | 40.8* | 49.0* | 55.5* | 27.3 | BSA TAMRA ctr=-10.5;TCR-CD3 inh conf=24.9*
Fc1cc(F)c2nc(N3CCCC3)sc2c1 | -5.5 | -1.8 | -2.9 | -0.3 | 10.2 | -3.4 | · | ·
Cc1nn(C(=O)CCCC(=O)NCc2ccccc2)c2ccccc12 | -4.0 | -2.1 | -7.7 | 2.7 | -1.6 | -0.5 | · | ·
Cc1ccc(C2=NC(=O)/C(=C/c3cc(O)c(O)c(Br)c3)S2)cc1 | 21.9 | -5.7 | 10.1 | 1.0 | 33.3* | 67.5* | 71.1* | · | BSA TAMRA ctr=-9.9;TCR-CD3 inh conf=46.7*
CC(C)c1ccc(CNc2ccc(N3CCOCC3)cc2)cc1 | 29.9* | 14.9 | 3.9 | 3.7 | 2.0 | 56.9* | 6.0 | 16.2
Cc1c2ccccc2nc2c(F)c(NCCO)c(F)c(F)c12 | 58.4* | 15.8 | 7.7 | 6.4 | 15.7 | 66.8* | 27.6 | 51.8*
O=c1cc(-c2ccc(O)c(O)c2)oc2c1ccc1ccccc12 | 33.6* | -2.7 | -21.7 | -1.4 | 40.5* | 66.1* | 73.9* | 30.9* | BSA TAMRA ctr=-5.3;TCR-CD3 inh conf=75.4*
